Assay [1] deals with Meloidogyne incognita. In words: Nematicidal activity against second-stage juveniles of Meloidogyne incognita (root-knot nematode) after 1 day by inverted microscopic analysis. Type of assay: functional, organism-based. Conditions: 24 h. In short, it runs like this: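 Stocks in methanol, diluted with water/Tween; double-strength solutions mixed 1:1 with 25 J2 per well (methanol ≤1% final), covered, dark, 28 °C, 1 day. Controls: water and water/Tween 0.2%. Paralysis corrected for water-control mortality; five replicates, experiment run twice; EC50 from log-logistic nonlinear regression.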

For assay [2], the system named is Meloidogyne incognita. The experiment in a line: Nematicidal activity against second-stage juveniles of Meloidogyne incognita (root-knot nematode) after 1 hr by inverted microscopic analysis. Type of assay: functional. In short, it runs like this: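 J2 motility assay: methanol stocks diluted in water/Tween, mixed 1:1 with 25 J2 per well (methanol ≤1% final), kept covered in dark at 28 °C; paralysis scored at 1 h over a concentration range to give EC100. Water and water/Tween 0.2% controls; five replicates, repeated twice.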

Assay [3] deals with T1, Collagen (Meloidogyne javanica) (UniProt O01945).
T1 sequence (whole entry): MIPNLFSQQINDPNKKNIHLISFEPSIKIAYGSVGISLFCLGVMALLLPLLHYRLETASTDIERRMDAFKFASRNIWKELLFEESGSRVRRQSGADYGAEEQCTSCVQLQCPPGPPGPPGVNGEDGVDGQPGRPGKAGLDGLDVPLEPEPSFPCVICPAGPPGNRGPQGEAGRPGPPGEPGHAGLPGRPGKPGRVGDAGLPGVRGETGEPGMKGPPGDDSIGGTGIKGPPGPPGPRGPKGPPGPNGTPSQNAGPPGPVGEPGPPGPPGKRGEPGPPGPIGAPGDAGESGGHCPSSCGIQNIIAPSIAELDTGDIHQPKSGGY
The experiment in a line: Covalent binding to Meloidogyne javanica (root-knot nematode) collagen 3 assessed as compound-protein adduct formation at 5 mM by HPLC-ESI-MS analysis. The gist of the method: (§1)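 Aldehyde (final 1, 5 or 15 mM) incubated with probe peptide (0.5 mM) in 100 mM Tris-HCl pH 7.4, 25 °C, dark, 24 h, duplicate; stopped with TFA (0.1% final). Diluted in 0.1% TFA, analysed by HPLC-ESI-MS (C18, TFA water/acetonitrile gradient). Adducts quantified label-free as relative XIC peak area of each derivative versus sum of all derivatives; peptide-only control.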

In assay [4] the target is T1, Collagen (Meloidogyne javanica). In words: Covalent binding to Meloidogyne javanica (root-knot nematode) collagen 3 assessed as compound-protein adduct formation at 1 mM by HPLC-ESI-MS analysis. The gist of the method: as §1
Assay [5] has the same target. In words: Covalent binding to Meloidogyne javanica (root-knot nematode) collagen 3 assessed as compound-protein adduct formation at 15 mM by HPLC-ESI-MS analysis. In short, it runs like this:
as §1

Assay [6] relates to Meloidogyne incognita. The experiment in a line: Nematicidal activity against second-stage juveniles of Meloidogyne incognita (root-knot nematode) assessed as microscopic fracture on cuticle at […] by scanning electron microscopic analysis. Type of assay: functional, organism-based. In short, it runs like this:
(§2)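 J2 juveniles were exposed to the aldehyde, with untreated J2 as negative controls. They were postfixed in 1% osmium tetroxide in 0.1 M cacodylate buffer for 1 h, washed in distilled water, and frozen in slush nitrogen. They were then freeze-dried under vacuum overnight (−70 °C rising to room temperature), sputter-coated with 10 nm gold and imaged by secondary-electron SEM at 15 kV.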

In assay [7] the test system is Meloidogyne incognita. The experiment in a line: Nematicidal activity against second-stage juveniles of Meloidogyne incognita (root-knot nematode) assessed as smooth/stretched cuticle at […] by scanning electron microscopic analysis. Type of assay: functional, organism-based. In short, it runs like this: as §2
The test system of assay [8] is Meloidogyne incognita. In words: Nematicidal activity against second-stage juveniles of Meloidogyne incognita (root-knot nematode) assessed as macroscopic fracture on cuticle at […] by scanning electron microscopic analysis. Format: functional, organism-based. In short, it runs like this: as §2

≈ marks a conversion by molar mass, not a printed value. Calls of active or inactive are those of the source. No cut-off for these calls is given here. Bounds are passed on as bounds.

Broadly, the EC50 is the midpoint of the concentration-response curve. Read a low EC50 as greater potency. `CCc1ccc(O)c(C=O)c1` registered an EC50 in assay [1] of 53 mg/L (≈ 353 µM). Besides, in assay [2], the EC100 is given as more than 100 mg/L.
The matching figures for `CCCCCCCCCCCCCCCc1ccc(C=O)c(O)c1`: more than 1000 mg/L and more than 1000 mg/L.
The matching figures for `O=CCc1ccccc1` [PHENYLACETALDEHYDE]: 167 mg/L (≈ 1390 µM) and 1000 mg/L.
As for `COc1ccc(C=O)cc1OC` [3,4-DIMETHOXYBENZALDEHYDE], the figures for the Activity in assay [3] and in assay [4] were 70% and 65%, respectively. Moreover, the EC50 in assay [1] was more than 1000 mg/L. In assay [2], this molecule gave an EC100 of more than 1000 mg/L.
For `O=Cc1cccc(O)c1` [3-HYDROXYBENZALDEHYDE], the EC50 in assay [1] is 31 mg/L (≈ 254 µM). For the same molecule, in assay [2], the EC100 was more than 250 mg/L.
In the case of `O=Cc1cccc(C(=O)O)c1` [3-FORMYLBENZOIC ACID], the EC50 in assay [1] was more than 1000 mg/L. This molecule also came in with an EC100 in assay [2] of more than 1000 mg/L.
Regarding `CCOP(=O)(SC(C)CC)N1CCSC1=O` (configuration not stated) [FOSTHIAZATE], the EC100 in assay [2] is 3 mg/L.
Turning to `O=C(O)/C=C/c1ccccc1` [CINNAMIC ACID], in assay [1], the EC50 is more than 250 mg/L. This molecule also gave an EC100 in assay [2] of more than 250 mg/L.
Regarding `O=Cc1ccc(O)c(O)c1` [PROTOCATECHUALDEHYDE], the values for the Activity in assay [3], in assay [5] and in assay [4] were 89%, 73% and 72%, respectively. The EC50 in assay [1] was more than 1000 mg/L. The same molecule had an EC100 in assay [2] of more than 1000 mg/L.
On to `O=Cc1ccccc1[N+](=O)[O-]` [2-NITROBENZALDEHYDE], for which, in assay [1], the EC50 is 120 mg/L (≈ 794 µM). For the same molecule, the EC100 in assay [2] is more than 200 mg/L.
`O=Cc1ccco1` [FURFURAL]: the midpoint of the response in assay [1], the EC50, lay at 8 mg/L (≈ 83.3 µM). In assay [2], this molecule came in with an EC100 of 11 mg/L.
In assay [1], `c1ccc([C@H]2CN3CCSC3=N2)cc1` [LEVAMISOLE] had an EC50 of 4 mg/L (≈ 19.6 µM). Also, the EC100 in assay [2] was more than 20 mg/L.
The matching figures for `Cn1c2cccc(=O)c-2nc2ccccc21` [PYOCYANIN]: 72 mg/L (≈ 342 µM) and more than 250 mg/L.
The matching figures for `Oc1ccccc1O` [CATECHOL]: more than 500 mg/L and more than 500 mg/L.
The matching figures for `O=Cc1ccc(O)cc1` [4-HYDROXYBENZALDEHYDE]: 75 mg/L (≈ 614 µM) and 500 mg/L.
On to `O=Cc1ccccc1O` [SALICYLADEHYDE], for which the result in assay [6] was inactive. Also, the Activity in assay [3] came to 57%; in assay [4] it was 61%. Also, the result in assay [7] and in assay [8] was Active. For the same molecule, the EC50 in assay [1] is 11 mg/L (≈ 90.1 µM). For the same molecule, the EC100 in assay [2] is more than 25 mg/L.
Molecule `O=C/C=C\c1ccccc1` [CINNAMIC ALDEHYDE] registered an EC50 in assay [1] of 12 mg/L (≈ 90.8 µM). Moreover, in assay [2], the EC100 is more than 250 mg/L.
`CC(=O)c1ccc2c(c1)OCO2` [3,4-METHYLENDIOXY ACETOPHENONE] came in with an EC50 in assay [1] of more than 500 mg/L. The same molecule gave an EC100 in assay [2] of more than 500 mg/L.
Regarding `O=Cc1cccc(C=O)c1` [ISOPHTHALIC DICARBOXALDEHYDE], the Activity in assay [3] worked out at 0%; in assay [5], 0%; in assay [4], 1%. Further, in assay [1], a half-maximal response (EC50) required 15 mg/L (≈ 112 µM). Also, in assay [2], the EC100 was more than 100 mg/L.
Turning to `O=Cc1ccccc1` [BENZALDEHYDE], the figures for the Activity in assay [3], in assay [5] and in assay [4] were 0%, 6% and 0%, respectively. This molecule also came in with an EC50 in assay [1] of more than 250 mg/L. Also, in assay [2], the EC100 is more than 100 mg/L.
Molecule `O=Cc1ccccc1C=O` [ORTHO-PHTHALALDEHYDE] returned an EC50 in assay [1] of 11 mg/L (≈ 82 µM). This molecule yielded an EC100 in assay [2] of more than 50 mg/L.
With `COc1ccccc1C=O` [2-METHOXYBENZALDEHYDE], the Activity in assay [3] stood at 77%; in assay [4] it was 74%. In assay [1], this molecule had an EC50 of more than 1000 mg/L. The molecule also had an EC100 in assay [2] of more than 1000 mg/L.
As for `CC(C)=CCC/C(C)=C/C=O` [CITRAL], the concentration for a half-maximal effect (EC50) in assay [1] is 72 mg/L (≈ 473 µM). In assay [2], this molecule displayed an EC100 of more than 250 mg/L.
For `CCCCC/C=C/C=C/C=O`, in assay [6], the outcome was inactive. Further, the result in assay [7] and in assay [8] was Active. In assay [1], this molecule showed an EC50 of 12 mg/L (≈ 78.8 µM). The molecule also had an EC100 in assay [2] of more than 20 mg/L.
Molecule `COc1cc(C=O)ccc1O` [VANILLIN] gave an EC50 in assay [1] of more than 1000 mg/L. The EC100 in assay [2] was more than 1000 mg/L.
The matching figures for `COC(=O)c1ccccc1O` [METHYL SALICYLATE]: more than 1000 mg/L and more than 1000 mg/L.
The matching figures for `O=Cc1ccc2ccccc2c1` [2-NAPHTHALDEHYDE]: 13 mg/L (≈ 83.2 µM) and more than 75 mg/L.
On to `O=Cc1ccc2c(c1)OCO2` [PIPERONAL], for which the figures for the Activity in assay [3] and in assay [4] were 30% and 5%, respectively. The EC50 in assay [1] came to 44 mg/L (≈ 293 µM). In assay [2], this molecule displayed an EC100 of more than 100 mg/L.
In assay [1], `C[C@@H]1O[C@@H](O[C@H]2C[C@@H](O)[C@]3(CO)[C@H]4[C@H](O)C[C@]5(C)[C@@H](C6=CC(=O)OC6)CC[C@]5(O)[C@@H]4CC[C@]3(O)C2)[C@H](O)[C@H](O)[C@H]1O` [OUABAIN] came in with an EC50 of more than 1000 mg/L. The molecule further yielded an EC100 in assay [2] of more than 1000 mg/L.
As for `O=Cc1ccccc1O[C@@H]1O[C@H](CO)[C@@H](O)[C@H](O)[C@H]1O` [HELICIN], the EC50 in assay [1] was more than 250 mg/L. This molecule also yielded an EC100 in assay [2] of more than 250 mg/L.

(Values after ChEMBL document CHEMBL3045766, “Potent nematicidal activity of phthalaldehyde, salicylaldehyde, and cinnamic aldehyde against Meloidogyne incognita” (J Agric Food Chem, 2013).)
